From ChEMBL document CHEMBL1135643, “Synthesis and biological activity of strongly fluorescent tricyclic analogues of acyclovir and ganciclovir” (2002) come the findings set out here.

SMILES strings stand for the structures. ≈ marks a conversion by molar mass, not a printed value.

Common to all, as to format: functional
A short description of assay [1]: Minimum inhibitory concentration against Herpes simplex Virus-1(KOS). The note with it: Human alphaherpesvirus 1. The essentials:
(§1)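 Confluent E6SM fibroblast monolayers were infected with 100 CCID50 of virus (1 CCID50 infects 50% of inoculated cultures). After 1 h adsorption, residual virus was removed and cultures were incubated with 2- to 5-fold serial dilutions of compound. Inhibition of virus-induced cytopathicity was scored once the virus-infected controls reached full CPE (day 3 post-infection).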

Assay [2] is described as follows: Minimum inhibitory concentration against Herpes simplex Virus-1 (McIntyre). The note with it: Human alphaherpesvirus 1. The gist of the method:
as §1

The nature of assay [3]: Minimum inhibitory concentration against Herpes simplex Virus-2(Lyons). The conditions noted are these: Human alphaherpesvirus 2. The gist of the method: as §1
Assay [4] in a line: Minimum inhibitory concentration against Herpes simplex Virus-1 (KOS) (ACV). The conditions noted are these: Human alphaherpesvirus 1. The essentials: as §1
The nature of assay [5]: Minimum inhibitory concentration against Herpes simplex Virus-1(F). The note with it: Human alphaherpesvirus 1. The gist of the method: as §1
A short description of assay [6]: Minimum cytotoxic concentration in E6SM fibroblast cells. The note with it: Homo sapiens, read-out: Min cytotoxic concentration.
Assay [7] in a line: Minimum inhibitory concentration against Herpes simplex Virus-2(196). The note with it: Human alphaherpesvirus 2. The essentials:
as §1

Assay [8] is described as follows: Minimum inhibitory concentration against Herpes simplex Virus-2(G). The essentials: as §1

Take `O=C(Oc1ccccc1)Oc1ccc(-c2cn3c(O)c4ncn(COC(CO)CO)c4nc3n2)cc1`: the MIC stood at 0.008 µM (≈ 0.00393 µg/mL) in assay [1]; 0.781 µM (≈ 0.384 µg/mL) in assay [2]; 0.156 µM (≈ 0.0767 µg/mL) in assay [3]; 19 µM (≈ 9.34 µg/mL) in assay [4]; 0.031 µM (≈ 0.0152 µg/mL) in assay [5]; 0.781 µM (≈ 0.384 µg/mL) in assay [7]. Also, the MIC in assay [8] (Human alphaherpesvirus 2) turned out to be 0.417 µM (≈ 0.205 µg/mL). The MCC in assay [6] stood at 814 µM.

With `O=C(Nc1ccc(-c2cn3c(O)c4ncn(COCCO)c4nc3n2)cc1)Oc1ccccc1`, the MIC in assay [1] stood at 1.1 µM (≈ 0.506 µg/mL); in assay [2], 0.834 µM (≈ 0.384 µg/mL); in assay [3], 1.4 µM (≈ 0.645 µg/mL); in assay [4], 174 µM (≈ 80.1 µg/mL); in assay [5], 0.834 µM (≈ 0.384 µg/mL); in assay [7] it was 1.4 µM (≈ 0.645 µg/mL). The MIC in assay [8] (Human alphaherpesvirus 2) was 2.5 µM (≈ 1.15 µg/mL). Further, the MCC in assay [6] was determined as 869 µM.

As for `CC(=O)Nc1ccc(-c2cn3c(O)c4ncn(COCCO)c4nc3n2)cc1`, the MIC in assay [1] was found to be 6.7 µM (≈ 2.56 µg/mL); in assay [2] it was 25 µM (≈ 9.56 µg/mL); in assay [3], 25 µM (≈ 9.56 µg/mL); in assay [4], 25 µM (≈ 9.56 µg/mL); in assay [5] it was 5 µM (≈ 1.91 µg/mL); in assay [7], 25 µM (≈ 9.56 µg/mL). Besides, the MIC in assay [8] (Human alphaherpesvirus 2) is 8.4 µM (≈ 3.21 µg/mL). Further, in assay [6], the MCC was 126 µM.

Consider `CC(C)C(=O)Oc1ccc(-c2cn3c(O)c4ncn(COCCO)c4nc3n2)cc1`, for which the MIC in assay [1] is 0.56 µM (≈ 0.23 µg/mL); in assay [2], 0.187 µM (≈ 0.0769 µg/mL); in assay [3], 0.933 µM (≈ 0.384 µg/mL); in assay [4] it was 583 µM (≈ 240 µg/mL); in assay [5] it was 0.311 µM (≈ 0.128 µg/mL); in assay [7], 0.933 µM (≈ 0.384 µg/mL). Moreover, the MIC in assay [8] (Human alphaherpesvirus 2) is 0.622 µM (≈ 0.256 µg/mL). Besides, the MCC in assay [6] was determined as 972 µM.

On to `CC(C)C(=O)Nc1ccc(-c2cn3c(O)c4ncn(COCCO)c4nc3n2)cc1`, for which the MIC in assay [1] turned out to be 2.8 µM (≈ 1.15 µg/mL); in assay [2], 4.7 µM (≈ 1.93 µg/mL); in assay [3] it was 4.7 µM (≈ 1.93 µg/mL); in assay [4] it was 780 µM (≈ 320 µg/mL); in assay [5] it was 4.7 µM (≈ 1.93 µg/mL); in assay [7], 4.7 µM (≈ 1.93 µg/mL). Also, in assay [8] (Human alphaherpesvirus 2), the MIC was 4.4 µM (≈ 1.81 µg/mL). For the same compound, in assay [6], the MCC was 975 µM.

With `OCC(CO)OCn1cnc2c(O)n3cc(-c4ccc(O)cc4)nc3nc21`, the MIC was determined as 0.041 µM (≈ 0.0152 µg/mL) in assay [1]; 0.207 µM (≈ 0.0769 µg/mL) in assay [2]; 0.207 µM (≈ 0.0769 µg/mL) in assay [3]; 69 µM (≈ 25.6 µg/mL) in assay [4]; 0.041 µM (≈ 0.0152 µg/mL) in assay [5]; 0.207 µM (≈ 0.0769 µg/mL) in assay [7]. In addition, in assay [8] (Human alphaherpesvirus 2), the MIC turned out to be 0.96 µM (≈ 0.356 µg/mL). Also, the MCC in assay [6] amounted to 1080 µM.

As for `CC(C)C(=O)Oc1ccc(-c2cn3c(O)c4ncn(COC(CO)CO)c4nc3n2)cc1`, the MIC in assay [1] came to 0.116 µM (≈ 0.0512 µg/mL); in assay [2], 0.174 µM (≈ 0.0768 µg/mL); in assay [3], 0.174 µM (≈ 0.0768 µg/mL); in assay [4], 22 µM (≈ 9.71 µg/mL); in assay [5], 0.035 µM (≈ 0.0155 µg/mL); in assay [7], 0.87 µM (≈ 0.384 µg/mL). This compound also came in with an MIC in assay [8] (Human alphaherpesvirus 2) of 0.116 µM (≈ 0.0512 µg/mL). In assay [6], the MCC was 906 µM.

On to `O=C(Oc1ccccc1)Oc1ccc(-c2cn3c(O)c4ncn(COCCO)c4nc3n2)cc1`, for which the MIC in assay [1] came out at 0.832 µM (≈ 0.384 µg/mL); in assay [2] it was 0.166 µM (≈ 0.0766 µg/mL); in assay [3], 0.832 µM (≈ 0.384 µg/mL); in assay [4] it was 694 µM (≈ 320 µg/mL); in assay [5] it was 0.166 µM (≈ 0.0766 µg/mL); in assay [7] it was 0.832 µM (≈ 0.384 µg/mL). Also, the MIC in assay [8] (Human alphaherpesvirus 2) was determined as 0.83 µM (≈ 0.383 µg/mL). In assay [6], the MCC is 867 µM.

Regarding `OCCOCn1cnc2c(O)n3cc(-c4ccc(O)cc4)nc3nc21`, the MIC in assay [1] came to 0.675 µM (≈ 0.23 µg/mL); in assay [2], 0.225 µM (≈ 0.0768 µg/mL); in assay [3], 0.225 µM (≈ 0.0768 µg/mL); in assay [4], 234 µM (≈ 79.9 µg/mL); in assay [5], 0.225 µM (≈ 0.0768 µg/mL); in assay [7], 0.375 µM (≈ 0.128 µg/mL). In assay [8] (Human alphaherpesvirus 2), this compound had an MIC of 0.675 µM (≈ 0.23 µg/mL). The MCC in assay [6] was determined as 703 µM.

As for `CC(=O)Oc1ccc(-c2cn3c(O)c4ncn(COC(CO)CO)c4nc3n2)cc1`, the MIC came out at 0.049 µM (≈ 0.0203 µg/mL) in assay [1]; 0.186 µM (≈ 0.0769 µg/mL) in assay [2]; 0.186 µM (≈ 0.0769 µg/mL) in assay [3]; 23 µM (≈ 9.51 µg/mL) in assay [4]; 0.062 µM (≈ 0.0256 µg/mL) in assay [5]; 0.186 µM (≈ 0.0769 µg/mL) in assay [7]. For the same compound, the MIC in assay [8] (Human alphaherpesvirus 2) turned out to be 97 µM (≈ 40.1 µg/mL). In assay [6], the MCC was 968 µM.

On to `NC(=O)Nc1ccc(-c2cn3c(O)c4ncn(COCCO)c4nc3n2)cc1`, for which the MIC stood at 15 µM (≈ 5.75 µg/mL) in assay [1]; 5 µM (≈ 1.92 µg/mL) in assay [2]; 8.3 µM (≈ 3.18 µg/mL) in assay [3]; 126 µM (≈ 48.3 µg/mL) in assay [4]; 5 µM (≈ 1.92 µg/mL) in assay [5]; 8.3 µM (≈ 3.18 µg/mL) in assay [7]. Also, the MIC in assay [8] (Human alphaherpesvirus 2) came out at 15 µM (≈ 5.75 µg/mL). The MCC in assay [6] turned out to be 209 µM.

For `CC(=O)Oc1ccc(-c2cn3c(O)c4ncn(COCCO)c4nc3n2)cc1`, the MIC amounted to 0.601 µM (≈ 0.23 µg/mL) in assay [1]; 0.2 µM (≈ 0.0767 µg/mL) in assay [2]; 0.2 µM (≈ 0.0767 µg/mL) in assay [3]; 626 µM (≈ 240 µg/mL) in assay [4]; 0.2 µM (≈ 0.0767 µg/mL) in assay [5]; 0.2 µM (≈ 0.0767 µg/mL) in assay [7]. The compound further came in with an MIC in assay [8] (Human alphaherpesvirus 1) of 0.601 µM (≈ 0.23 µg/mL). Moreover, in assay [6], the MCC was determined as 1040 µM.

With `Nc1nc2c(ncn2COCCO)c(=O)[nH]1` [ACYCLOVIR], the MIC in assay [1] was determined as 0.341 µM (≈ 0.0768 µg/mL); in assay [2], 0.341 µM (≈ 0.0768 µg/mL); in assay [3] it was 1 µM (≈ 0.225 µg/mL); in assay [4], 249 µM (≈ 56.1 µg/mL); in assay [5], 0.341 µM (≈ 0.0768 µg/mL); in assay [7] it was 1 µM (≈ 0.225 µg/mL). The compound also registered an MIC in assay [8] (Human alphaherpesvirus 2) of 0.242 µM (≈ 0.0545 µg/mL). For the same compound, the MCC in assay [6] was 1780 µM.

On to `Nc1nc2c(ncn2COC(CO)CO)c(=O)[nH]1` [GANCICLOVIR], for which the MIC in assay [1] was determined as 0.03 µM (≈ 0.00766 µg/mL); in assay [2] it was 0.04 µM (≈ 0.0102 µg/mL); in assay [3], 0.045 µM (≈ 0.0115 µg/mL); in assay [4] it was 7.5 µM (≈ 1.91 µg/mL); in assay [5] it was 0.045 µM (≈ 0.0115 µg/mL); in assay [7] it was 0.1 µM (≈ 0.0255 µg/mL). Besides, in assay [8] (Human alphaherpesvirus 2), the MIC was 0.06 µM (≈ 0.0153 µg/mL). The MCC in assay [6] worked out at 392 µM.
